Measurements: article PMC2784041 (Environmental Microbiology, 2009)
Read-outs that look alike come from different tables or passages of the source.

Columns and labels:
Assay in all cases: spectrophotometric ring-cleavage assay, non-linear Michaelis-Menten fit
EXDO-Dbt_s207 = assay type: biochemical; details: read-out: Km (μM) ^b, partially purified enzyme
EXDO-D_s45 = assay type: biochemical, uncultured bacterium; details: read-out: Km (μM) ^b; 50 mM K/Na-phosphate pH 8.0, air-saturated; partially purified enzyme
Procedure, shortened: (§1)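 Enzyme came from E. coli EPI300-T1R fosmid clones grown at 37°C in LB with 0.01% L-arabinose and 25 μg ml−1 chloramphenicol, harvested in late exponential phase. Extracts were partially purified by anion exchange chromatography. Ring-cleavage product was followed spectrophotometrically in 50 mM air-saturated K/Na-phosphate pH 8.0 (catechol ε375, 3-methylcatechol ε388, 2,3-dihydroxybiphenyl ε434). Km was obtained from initial velocities over 1–100 μM substrate by non-linear Michaelis–Menten regression.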

EXDO-K2_s3 = assay type: biochemical; details: read-out: Km (μM) ^b; 50 mM K/Na-phosphate pH 8.0, air-saturated; partially purified enzyme
Procedure, shortened: as §1

EXDO-K2_s129 = assay type: biochemical; details: read-out: Km (μM) ^b; 50 mM K/Na-phosphate pH 8.0, air-saturated; partially purified enzyme
Procedure, shortened: as §1

EXDO-K2_s7 = assay type: biochemical; details: read-out: Km (μM) ^b; 50 mM K/Na-phosphate pH 8.0, air-saturated; partially purified enzyme
Procedure, shortened: as §1

EXDO-K2_s162 = assay type: biochemical; details: read-out: Km (μM) ^b; 50 mM K/Na-phosphate pH 8.0, air-saturated; partially purified enzyme
Procedure, shortened: as §1

EXDO-D_s4 = assay type: biochemical, uncultured bacterium; details: read-out: Km (μM) ^b; 50 mM K/Na-phosphate pH 8.0, air-saturated; partially purified enzyme
Procedure, shortened: as §1

EXDO-D_s151 = assay type: biochemical, uncultured bacterium; details: read-out: Km (μM) ^b; 50 mM K/Na-phosphate pH 8.0, air-saturated; partially purified enzyme
Procedure, shortened: as §1

[1] = 50 mM K/Na-phosphate pH 8.0, air-saturated

Row | SMILES | Km (EXDO-Dbt_s207; [1]) | Km (EXDO-D_s45) | Km (EXDO-K2_s3) | Km (EXDO-K2_s129) | Km (EXDO-K2_s7) | Km (EXDO-K2_s162) | Km (EXDO-D_s4) | Km (EXDO-D_s151) | Km (EXDO-Dbt_s207; 50 mM acetic acid/NaOH pH 5.5, air-saturated)
1 | Cc1cccc(O)c1O [3-methylcatechol] | 13.6 ± 1.9 µM | 0.27 ± 0.1 µM | 4.5 ± 0.6 µM | 9.3 ± 1.1 µM | 4.6 ± 0.4 µM | 4.3 ± 0.7 µM | 1.8 ± 0.3 µM | 3.5 ± 1.5 µM | –
2 | Oc1ccc2ccccc2c1O [1,2-dihydroxynaphthalene] | – | – | – | – | – | – | – | – | 11.6 ± 1.4 µM
3 | Oc1cccc(-c2ccccc2)c1O [2,3-dihydroxybiphenyl] | 4.2 ± 0.7 µM | 0.61 ± 0.08 µM | 2.1 ± 0.2 µM | 2.1 ± 0.2 µM | 0.84 ± 0.08 µM | 1 ± 0.1 µM | 3.7 ± 0.6 µM | – | –
4 | Oc1ccccc1O [catechol] | 35 ± 5 µM | 0.27 ± 0.03 µM | – | – | – | – | 1.4 ± 0.2 µM | 1.1 ± 0.2 µM | –
